Screens (PubChem)
V1aR counter: agonists of human V1a receptor, primary screen, counter-screen for OXTR agonist project, fluorescence, CHO-V1R cells. Vasopressin V1a receptor (Homo sapiens), P37288. Fluo-8 calcium fluorescence, agonist mode; 0% DMSO, 100% 3 nM vasopressin. activation, % at 3 µM. 320,000 compounds, 0.25% hits. AID 2797, 2010;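 active means activation above the mean activation of all tested compounds plus 3 SD, per screening run, cut at about 20% in these data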;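 further: signal is peak over basal fluorescence ratio across a 100 second FLIPR read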
TRPML3 ag: human TRPML3 channel agonists, primary screen, cell-based, HEK293 TRPML3-YFP, Fluo-8 calcium fluorescence, 3 µM. 100% = the carbachol control signal. activation, % at 3 µM. 220,000 compounds, 0.29% hits. AID 1448, 2008;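 active means activation above its plate's cutoff, the mean activation of the plate's test wells plus 3 SD, cut at about 12% in these data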;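 further: 0% = DMSO only wells and 100% = carbachol wells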
Target sequence (Q8TDD5 whole entry, looked up): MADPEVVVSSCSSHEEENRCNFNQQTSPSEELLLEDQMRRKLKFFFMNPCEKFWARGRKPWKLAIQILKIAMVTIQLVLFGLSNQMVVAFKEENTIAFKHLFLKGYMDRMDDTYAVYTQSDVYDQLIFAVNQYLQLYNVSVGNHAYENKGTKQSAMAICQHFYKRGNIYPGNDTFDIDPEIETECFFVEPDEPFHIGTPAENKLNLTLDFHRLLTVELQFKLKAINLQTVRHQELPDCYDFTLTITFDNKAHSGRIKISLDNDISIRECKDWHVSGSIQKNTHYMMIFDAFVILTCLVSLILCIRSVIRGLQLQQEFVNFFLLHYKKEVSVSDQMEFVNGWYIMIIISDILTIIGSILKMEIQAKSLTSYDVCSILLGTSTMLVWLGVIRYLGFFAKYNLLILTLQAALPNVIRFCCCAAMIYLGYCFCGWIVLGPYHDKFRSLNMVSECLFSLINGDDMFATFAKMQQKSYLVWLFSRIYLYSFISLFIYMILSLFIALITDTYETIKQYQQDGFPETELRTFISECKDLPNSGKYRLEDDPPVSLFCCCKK
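Test system – HEK293 line with stable expression of human TRPML3-YFP channel · Control set – carbachol 87 µM final as high control (100%), DMSO as low control (0%) · Signal – Fluo-8 calcium dye fluorescence, ex 470-495, em 515-575 nm · Incubation – 1-h 37 °C dye load, 5-s basal, 120-s post-compound reads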
OXTR potentiate: human OXTR potentiators, primary screen, fluorescence, CHO-OTR cells, Fluo-8 calcium; Oxytocin receptor (Homo sapiens), P30559; Fluo-8 calcium fluorescence, potentiator mode; 0% = oxytocin EC15, 100% = EC100; 320,000 compounds, 0.061% hits; AID 2445, 2010; activation, % at 3 µM;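 active means activation above that plate's cutoff, the mean activation of tested compounds plus 3 SD, cut at about 6.6% in these data, passing the limit was not always enough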;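 further: 100% uses oxytocin at 75 nM as the full agonist control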
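Material: CHO-OTR cells, human receptor; compound dosing: single dose, 3.0 µM nominal final compound concentration; schedule: 6 min compound pre-incubation at room temperature, 100 s kinetic read; measured by: kinetic Fluo-8 calcium fluorescence; read-out basis: % activation vs EC15 and EC100 oxytocin; controls: EC15 oxytocin alone as 0%, 75 nM oxytocin as 100%; replicates: singlicate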
TRPN1 ag: zebrafish TRPN1 channel agonists, primary screen, cell-based, HEK293, calcium fluorescence; transient receptor potential cation channel N1 (TRPN1/NompC), Danio rerio; HEK293 zebrafish TRPN1-YFP, Fluo-8 calcium fluorescence; 100% = response to 87 µM carbachol; activation, % at 3 µM; 220,000 compounds, 0.18% hits; AID 1424, 2008;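 active means activation above its plate's cutoff, the mean activation of test wells on that plate plus 3 SD, cut at about 19% in these data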;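 further: 0% = DMSO alone and 100% = 87 µM carbachol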
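Control set: carbachol 87 µM as high control, DMSO as low control; system: HEK293 stable line with zebrafish TRPN1-YFP; read-out: % activation versus carbachol response; detection: intracellular calcium fluorescence with Fluo-8; doses: single test compound dose, 3 µM nominal, 0.3% DMSO; schedule: dye 1 h 37 °C plus 30 min RT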
OXTR agonist: human OXTR agonists, primary screen, fluorescence, CHO-OTR cells, Fluo-8 calcium. 320,000 compounds, 0.32% hits. Fluo-8 calcium fluorescence; normalized: DMSO 0%, oxytocin 100%. AID 2435, 2010. activation, % at 3 µM. Oxytocin receptor (Homo sapiens), P30559;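 active means activation above the mean of all tested compounds plus 3 SD, cutoff set per screening run, cut at about 20% in these data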;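 further: peak over basal fluorescence ratio from a 100 s FLIPR kinetic read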
TRPN1 counter: zebrafish TRPN1 channel agonists, counter-screen for TRPML3 agonist project, cell-based, HEK293 TRPN1-YFP, Fluo-8 calcium. activation, % at 3 µM. AID 1525, 2009. 310 compounds, 10% hits. shares compounds with TRPML3 ag. Fluo-8 calcium fluorescence; scaled: carbachol wells 100%, DMSO wells 0%;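 active means mean activation over replicates above a set limit taken from the earlier TRPN1 channel primary screen, cut at about 19% in these data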;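 further: 100% = carbachol and 0% = 0.3% DMSO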
TRPML3 confirm: human TRPML3 channel agonists, confirmation, cell-based, HEK293 TRPML3-YFP, Fluo-8 calcium, triplicate | shares compounds with TRPML3 ag | 310 compounds, 80% hits | activation, % at 3 µM | Fluo-8 calcium fluorescence; 100% set by carbachol, 0% by DMSO;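 active means activation above a set limit derived from the earlier primary screen, cut at about 12% in these data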
OXTR agonist cf: human OXTR agonists, confirmation, fluorescence, CHO-OTR cells, triplicate. shares compounds with OXTR agonist. Fluo-8 calcium fluorescence, agonist. activation, % at 3 µM. 390 compounds, 20% hits;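 active means mean activation above about 20% derived from the earlier single-dose screen, limit read from the data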;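 further: peak over minimum fluorescence ratio per well during a 100 second FLIPR read; 0% = DMSO alone and 100% = oxytocin high control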
V1R ag counter 3x: V1a receptor agonists, calcium signal, counter-screen for OXTR agonist project, triplicate, fluorescence, CHO-V1R cells. shares compounds with OXTR agonist. Fluo-8 calcium fluorescence. activation, % at 3 µM. 390 compounds, 10% hits. AID 434991, 2010;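 active means mean activation over triplicate exceeds the hit threshold set in the earlier primary screen, cut at about 20% in these data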;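 further: peak over basal fluorescence ratio within a 100 second read; 0% = DMSO alone and 100% = 3 nM vasopressin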
OXTR pot cf: human OXTR potentiators, confirmation, fluorescence, CHO-OTR cells, triplicate | Fluo-8 calcium fluorescence, potentiation; scaled from low-dose to maximal oxytocin | 180 tested, under 10 active | shares compounds with OXTR potentiate | AID 434985, 2010 | activation, % at 3 µM;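 active means mean percent activation over triplicates above a cutoff set from solvent-only control plates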;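 further: compounds tested in the presence of an EC15 dose of oxytocin; 0% = EC15 oxytocin with DMSO and 100% = EC100 oxytocin with DMSO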
V1aR agonist cf: V1a receptor agonists, calcium signal, confirmation, Fluo-8 calcium fluorescence, CHO-V1R cells. shares compounds with V1aR counter. agonist. activation, % at 3 µM. 180 compounds, 20% hits. AID 434964, 2010;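 active means average activation exceeds primary screen hit cutoff, cut at about 21% in these data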;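 further: peak over basal fluorescence ratio during a 100 s FLIPR read; 0% = DMSO only wells and 100% = 3 nM vasopressin wells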
OXTR ag counter: human OXTR agonists, counter-screen for V1R agonist project, fluorescence, CHO-OTR cells, triplicate | shares compounds with V1aR counter | Fluo-8 calcium fluorescence | activation, % at 3 µM | 180 compounds, 10% hits;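 active means mean activation over three repeats above the cutoff from the earlier oxytocin receptor agonist screen, cut at about 20% in these data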;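 further: peak over minimum fluorescence ratio within a 100 second FLIPR read; 0% = DMSO only wells and 100% = oxytocin high control wells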
Starred values were filed as active, the others as inactive; nt = no result shown. Shown are actives, neighbours in structure and some others; about 0.58% of the full set was active somewhere.

SMILES	V1aR counter	TRPML3 ag	OXTR potentiate	TRPN1 ag	OXTR agonist	others
CC(C(=O)Nc1ccc(Br)cc1C(=O)c1ccccc1)N1CCCCC1 (centres undefined)	-1.2	-0.8	11.9*	-1.2	-2.0
COc1ccc2[nH]c(C)c(CCNCc3cc(OC)c(OC)c(OC)c3)c2c1	-0.1	0.7	-20.9	-1.0	1.4
COc1ccc(CNCCc2c(C)[nH]c3ccc(OC(F)(F)F)cc23)c(OC)c1	41.0*	nt	-23.3	nt	40.6*
Cc1cc2c(C(F)(F)F)cc(=O)oc2c2c1NCCC2	8.8	1.9	-1.0	2.3	4.5
CC(=O)c1ccccc1NC(=O)C1C2CCC(O2)C1C(=O)O (centres undefined)	0.2	-0.6	-3.0	0.2	0.7
O=[N+]([O-])c1ccc(N2CCCCCC2)c2nonc12	534.2*	nt	-26.5	nt	412.8*
O=C1NC(=O)C(=Cc2csc3ccccc23)C(=O)N1	0.6	-0.1	-16.3	2.3	24.0*
Nc1ccc2ccc3cccc[n+]3c2c1	92.4*	nt	-16.2	nt	38.2*
Cn1c(O)c(/C=C/C=Nc2ccccc2)c(=O)n(C)c1=S	47.4*	5.6	-18.8	4.7	93.0*
CN1C(=O)C(=Cc2sc(=O)n(-c3ccccc3)c2N2CCCCC2)C(=O)N(C)C1=O	nt	9.1	nt	29.1*	nt
COC(=O)C1=C(c2cc3ccccc3s2)C[C@@H]2CC[C@H]1N2C(=O)N1CCC(C)CC1	-0.1	nt	-9.9	nt	-2.1
CCCCOC(=O)c1ccccc1C(=O)OCc1ccccc1	-1.3	nt	-1.5	nt	-1.9
COC(=O)C1=CCCN(C)C1	0.8	19.8*	-3.3	5.9	0.5	TRPN1 counter=11.6;TRPML3 confirm=45.8*
O=C(O)CCCc1ccc(N(CCCl)CCCl)cc1	0.3	0.2	-3.8	1.1	-0.7
CCC/C=C(\CCC)C(NP(=O)(c1ccccc1)c1ccccc1)c1ccccc1 (centres undefined)	-0.6	nt	-8.0	nt	0.3
COc1ccc(CN2C(=O)NC(=O)/C(=C/c3ccoc3)C2=O)cc1	33.4*	11.3	-22.3	18.0	16.9	V1aR agonist cf=0.7;OXTR ag counter=0.9
O=[N+]([O-])c1ccc(NCc2ccc(Cl)cc2)c2ccncc12	4.1	nt	0.2	nt	2.0
CCOc1ccc(-n2c(O)c(C=NCCN(CC)CC)c(=O)[nH]c2=O)cc1	0.4	1.2	13.2*	-1.4	2.9	OXTR pot cf=-6.5
C=CCn1c(O)c(C(CC)=Nc2cccc(C(=O)O)c2)c(=O)[nH]c1=O	22.1*	0.4	-6.0	1.0	1.1	V1aR agonist cf=-0.1;OXTR ag counter=-0.6
CC(C)(C)n1cc(C(=O)c2ccc3ccccc3c2O)cn1	1.4	0.3	-6.4	1.0	-0.9
COCCNC(=O)c1ccc(N2CC3CC(C2)c2cccc(=O)n2C3)c([N+](=O)[O-])c1 (centres undefined)	-0.5	2.2	-6.7	5.1	0.4
COc1ccc(CN2C(=O)NC(=O)/C(=C/c3cc(OC)c(OC)c(OC)c3)C2=O)cc1	-0.2	0.8	-4.6	1.5	1.0
Cc1c(N=Cc2c(O)n(Cc3ccco3)c(=O)[nH]c2=O)c(=O)n(-c2ccccc2)n1C	1.5	0.2	-0.9	0.8	-0.2
CN1/C(=C\C=C2C(=O)NC(=S)NC2=O)C(C)(C)c2ccccc21	nt	31.5*	nt	57.4*	nt
O=[N+]([O-])c1ccc(N2CCNCC2)cc1NCC1CCCO1 (centres undefined)	-0.4	-0.2	-3.8	0.7	-0.7
SMILES	V1aR counter	TRPML3 ag	OXTR potentiate	TRPN1 ag	OXTR agonist	others
CC1(C)CN=C(Nc2ccc(F)c(Cl)c2)S1	27.0*	0.4	-13.8	0.1	16.4
O=C1NC(=O)C(=C/C=C/c2coc3ccc(Br)cc3c2=O)C(=O)N1	17.2	5.6	-22.8	11.0	39.6*
Cc1cccc(-n2c(O)c(/C=C/C=Nc3ccccc3)c(=O)[nH]c2=O)c1	11.8	7.4	-7.5	7.1	23.3*	OXTR agonist cf=25.6*;V1R ag counter 3x=35.4*
O=[N+]([O-])c1ccc(NCc2ccccc2)c2nonc12	691.5*	215.7*	-17.2	332.1*	692.8*
O=c1cc(C(F)(F)F)c2cc3c4c(c2o1)CCCN4CCC3	152.2*	7.9	-18.0	11.1	168.9*
Cn1c(O)c(C=Nc2ccc(Br)cc2)c(=O)n(C)c1=O	1.1	nt	7.5	nt	-0.1
C/C=C(\C)C(=O)OC1C(C)=C2C(C1OC(=O)CCCCC)C(C)(OC(C)=O)CC(OC(=O)CCC)C1(O)C2OC(=O)C1(C)O (centres undefined)	65.2*	nt	-11.1	nt	62.3*
COC(=O)C1=C(c2ccccc2OCc2ccccc2)C[C@@H]2CC[C@H]1N2C(=O)NCc1ccccc1	2.2	nt	5.3	nt	-0.6
C=C1C(=O)O[C@@H]2C[C@@H](C)[C@H]3C=CC(=O)[C@]3(O)C[C@@H]12	0.3	nt	-3.7	nt	0.8
O=C(/C=C/c1ccc(F)cc1)NC(=S)N1C[C@H]2C[C@H](C1)c1cccc(=O)n1C2	0.1	nt	-0.3	nt	-0.6
CC1(C)CN=C(Nc2ccc(F)c(F)c2)S1	13.1	0.4	-7.6	0.5	4.8
